{
  "source": "paper PMC4263960",
  "about": "(Pediatric blood & cancer, 2013)",
  "key": {"[1]": {"tested_on": "OS-33 osteosarcoma xenograft", "assay": "PPTP in vivo xenograft testing, OS-33", "parameters": "species or system mice"}, "BT-12 cell line": {"tested_on": "BT-12 cell line", "assay": "DIMSCAN in vitro cytotoxicity testing, BT-12", "type": "cell-based", "method_in_brief": "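Test compound incubated with cells of a 24-line pediatric cancer panel for 96 h at 0.1 nM to 1 μM, then assessed by DIMSCAN. Relative IC50 (rIC50) derived per line. Panel comparison value is the panel rIC50 divided by the rIC50 of each cell line.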"}, "[2]": {"tested_on": "D456 glioblastoma xenograft", "assay": "PPTP in vivo xenograft testing, D456", "parameters": "species or system mice"}, "[3]": {"tested_on": "BT-39 glioblastoma xenograft", "assay": "PPTP in vivo xenograft testing, BT-39", "parameters": "species or system mice"}, "[4]": {"tested_on": "Rh30R ALV rhabdomyosarcoma xenograft", "assay": "PPTP in vivo xenograft testing, Rh30R", "parameters": "species or system mice"}, "EW8 Ewing xenograft": {"tested_on": "EW8 Ewing xenograft", "assay": "PPTP in vivo xenograft testing, EW8", "parameters": "species or system mice"}, "ALL xenografts": {"tested_on": "ALL xenografts", "assay": "PPTP in vivo testing, ALL xenograft panel summary", "parameters": "species or system mice"}, "[5]": {"tested_on": "GBM2 glioblastoma xenograft", "assay": "PPTP in vivo xenograft testing, GBM2", "parameters": "species or system mice"}, "KT-16 rhabdoid xenograft": {"tested_on": "KT-16 rhabdoid xenograft", "assay": "PPTP in vivo xenograft testing, KT-16", "parameters": "species or system mice"}, "KT-10 Wilms xenograft": {"tested_on": "KT-10 Wilms xenograft", "assay": "PPTP in vivo xenograft testing, KT-10", "parameters": "species or system mice"}, "KT-13 Wilms xenograft": {"tested_on": "KT-13 Wilms xenograft", "assay": "PPTP in vivo xenograft testing, KT-13", "parameters": "species or system mice", "conditions": "1 mg/kg IP"}, "[6]": {"conditions": "1 mg/kg IP Q4Dx3 repeated at Day 21"}},
  "data": [
    {"molecule": "C=C1C[C@@H]2CC[C@@]34C[C@H]5O[C@H]6[C@@H](O3)[C@H]3O[C@H](CC[C@@H]3O[C@H]6[C@H]5O4)CC(=O)C[C@@H]3[C@@H](OC)[C@@H](C[C@H](O)CN)O[C@H]3C[C@H]3O[C@@H](CC[C@@H]1O2)C[C@@H](C)C3=C", "note": "[Eribulin]", "values": [
      {"measurement": "EFS activity", "setting": "[1]; 1 mg/kg IP", "result": "High (High activity requires: (a) an EFS T/C >2; (b) a significant difference in EFS distributions, and (c) a net reduction in median tumor volume for animals in the treated group at the end of treatment as compared to at treatment initiation)"},
      {"measurement": "Response activity", "setting": "[1]; 1 mg/kg IP", "result": "High (A high level of activity is indicated by a score of 6 or more)"},
      {"measurement": "T/C volume activity", "setting": "[1]; 1 mg/kg IP", "result": "Int (Intermediate activity = T/C ≤0.45 but >0.15)"},
      {"measurement": "EFS T/C", "setting": "[1]; [6]", "result": ">2.7"},
      {"measurement": "Median final RTV (CD45%)", "setting": "[1]; [6]", "result": 0.2},
      {"measurement": "Tumor volume T/C", "setting": "[1]; 1 mg/kg IP, Day 21 or earlier", "result": 0.24},
      {"measurement": "Panel rIC50/Line rIC50", "setting": "BT-12 cell line; BT-12", "result": 1.83},
      {"measurement": "Relative in/out%", "setting": "BT-12 cell line; BT-12", "result": "−74", "unit": "%"},
      {"measurement": "Ymin % (observed)", "setting": "BT-12 cell line; BT-12", "result": 2.12, "unit": "%"},
      {"measurement": "IC50", "setting": "BT-12 cell line; Homo sapiens, BT-12, 96 h, read-out: rIC50", "result": 0.15, "unit": "nM"},
      {"measurement": "EFS activity", "setting": "[2]; 1 mg/kg IP", "result": "Int (Intermediate activity = criteria (a) and (b) above, but not having a net reduction in median tumor volume for treated animals at the end of the study)"},
      {"measurement": "Response activity", "setting": "[2]; 1 mg/kg IP", "result": "Int (intermediate activity by a score of ≥2 but <6)"},
      {"measurement": "T/C volume activity", "setting": "[2]; 1 mg/kg IP", "result": "Low (Low activity = T/C >0.45)"},
      {"measurement": "EFS T/C", "setting": "[2]; [6]", "result": 3.4},
      {"measurement": "Median final RTV (CD45%)", "setting": "[2]; [6]", "result": ">4"},
      {"measurement": "Time to event", "setting": "[2]; [6]", "result": 19.8},
      {"measurement": "Tumor volume T/C", "setting": "[2]; 1 mg/kg IP, Day 21 or earlier", "result": 1.00},
      {"measurement": "EFS activity", "setting": "[3]; 1 mg/kg IP", "result": "High (High activity requires: (a) an EFS T/C >2; (b) a significant difference in EFS distributions, and (c) a net reduction in median tumor volume for animals in the treated group at the end of treatment as compared to at treatment initiation)"},
      {"measurement": "Response activity", "setting": "[3]; 1 mg/kg IP", "result": "Int (intermediate activity by a score of ≥2 but <6)"},
      {"measurement": "T/C volume activity", "setting": "[3]; 1 mg/kg IP", "result": "Low (Low activity = T/C >0.45)"},
      {"measurement": "EFS T/C", "setting": "[3]; [6]", "result": ">3.6"},
      {"measurement": "Median final RTV (CD45%)", "setting": "[3]; [6]", "result": 0.5},
      {"measurement": "Tumor volume T/C", "setting": "[3]; 1 mg/kg IP, Day 21 or earlier", "result": 1.00},
      {"measurement": "EFS activity", "setting": "[4]; 1 mg/kg IP", "result": "High (High activity requires: (a) an EFS T/C >2; (b) a significant difference in EFS distributions, and (c) a net reduction in median tumor volume for animals in the treated group at the end of treatment as compared to at treatment initiation)"},
      {"measurement": "Response activity", "setting": "[4]; 1 mg/kg IP", "result": "High (A high level of activity is indicated by a score of 6 or more)"},
      {"measurement": "T/C volume activity", "setting": "[4]; 1 mg/kg IP", "result": "High (High activity = T/C ≤0.15)"},
      {"measurement": "EFS T/C", "setting": "[4]; [6]", "result": ">4.3"},
      {"measurement": "Median final RTV (CD45%)", "setting": "[4]; [6]", "result": 0.0},
      {"measurement": "Tumor volume T/C", "setting": "[4]; 1 mg/kg IP, Day 21 or earlier", "result": 0.11},
      {"measurement": "EFS activity", "setting": "EW8 Ewing xenograft; 1 mg/kg IP", "result": "High (High activity requires: (a) an EFS T/C >2; (b) a significant difference in EFS distributions, and (c) a net reduction in median tumor volume for animals in the treated group at the end of treatment as compared to at treatment initiation)"},
      {"measurement": "Response activity", "setting": "EW8 Ewing xenograft; 1 mg/kg IP", "result": "High (A high level of activity is indicated by a score of 6 or more)"},
      {"measurement": "T/C volume activity", "setting": "EW8 Ewing xenograft; 1 mg/kg IP", "result": "High (High activity = T/C ≤0.15)"},
      {"measurement": "EFS T/C", "setting": "EW8 Ewing xenograft; [6]", "result": ">3.1"},
      {"measurement": "Median final RTV (CD45%)", "setting": "EW8 Ewing xenograft; [6]", "result": 0.0},
      {"measurement": "Tumor volume T/C", "setting": "EW8 Ewing xenograft; 1 mg/kg IP, Day 21 or earlier", "result": 0.00},
      {"measurement": "xenografts with CR or MCR", "setting": "ALL xenografts; ALL panel", "result": "All eight"},
      {"measurement": "xenografts with high EFS T/C activity", "setting": "ALL xenografts; ALL panel", "result": "six of eight"},
      {"measurement": "xenografts with significant difference in EFS distribution compared to control", "setting": "ALL xenografts; evaluable ALL xenografts, 1.5 mg/kg", "result": "8 of 8"},
      {"measurement": "EFS activity", "setting": "[5]; 1 mg/kg IP", "result": "High (High activity requires: (a) an EFS T/C >2; (b) a significant difference in EFS distributions, and (c) a net reduction in median tumor volume for animals in the treated group at the end of treatment as compared to at treatment initiation)"},
      {"measurement": "Response activity", "setting": "[5]; 1 mg/kg IP", "result": "High (A high level of activity is indicated by a score of 6 or more)"},
      {"measurement": "T/C volume activity", "setting": "[5]; 1 mg/kg IP", "result": "Low (Low activity = T/C >0.45)"},
      {"measurement": "EFS T/C", "setting": "[5]; [6]", "result": ">3.5"},
      {"measurement": "Median final RTV (CD45%)", "setting": "[5]; [6]", "result": 0.6},
      {"measurement": "Tumor volume T/C", "setting": "[5]; 1 mg/kg IP, Day 21 or earlier", "result": 1.00},
      {"measurement": "EFS activity", "setting": "KT-16 rhabdoid xenograft; 1 mg/kg IP", "result": "Low (Low activity = EFS T/C <2)"},
      {"measurement": "Response activity", "setting": "KT-16 rhabdoid xenograft; 1 mg/kg IP", "result": "Low (low activity by a score of <2)"},
      {"measurement": "T/C volume activity", "setting": "KT-16 rhabdoid xenograft; 1 mg/kg IP", "result": "Low (Low activity = T/C >0.45)"},
      {"measurement": "EFS T/C", "setting": "KT-16 rhabdoid xenograft; [6]", "result": 1.1},
      {"measurement": "Median final RTV (CD45%)", "setting": "KT-16 rhabdoid xenograft; [6]", "result": ">4"},
      {"measurement": "Time to event", "setting": "KT-16 rhabdoid xenograft; [6]", "result": 12.1},
      {"measurement": "Tumor volume T/C", "setting": "KT-16 rhabdoid xenograft; 1 mg/kg IP, Day 21 or earlier", "result": 0.76},
      {"measurement": "EFS activity", "setting": "KT-10 Wilms xenograft; 1 mg/kg IP", "result": "High (High activity requires: (a) an EFS T/C >2; (b) a significant difference in EFS distributions, and (c) a net reduction in median tumor volume for animals in the treated group at the end of treatment as compared to at treatment initiation)"},
      {"measurement": "Response activity", "setting": "KT-10 Wilms xenograft; 1 mg/kg IP", "result": "High (A high level of activity is indicated by a score of 6 or more)"},
      {"measurement": "T/C volume activity", "setting": "KT-10 Wilms xenograft; 1 mg/kg IP", "result": "High (High activity = T/C ≤0.15)"},
      {"measurement": "EFS T/C", "setting": "KT-10 Wilms xenograft; [6]", "result": ">3.7"},
      {"measurement": "Median final RTV (CD45%)", "setting": "KT-10 Wilms xenograft; [6]", "result": 0.0},
      {"measurement": "Tumor volume T/C", "setting": "KT-10 Wilms xenograft; 1 mg/kg IP, Day 21 or earlier", "result": 0.01},
      {"measurement": "EFS activity", "setting": "KT-13 Wilms xenograft", "result": "Int (Intermediate activity = criteria (a) and (b) above, but not having a net reduction in median tumor volume for treated animals at the end of the study)"}
    ]}
  ]
}
